Assay results from different studies.
pIC50: −log10 of the molar value.
Effect on: cell growth or viability

C/C1=C/C(=O)O[C@@H]2C[C@@H](CC[C@H](C)/C=C\C=C\CC1)O[C@@](O)([C@@H]1CSC(=O)N1Cc1ccccc1)C2
pIC50 (MDA-MB-231; MTT; 72 h): 5.57

COc1cccc2c1C(=O)c1c(O)c3c(c(O)c1C2=O)C[C@@](O)(C(=O)CO)C[C@@H]3O[C@H]1C[C@H](N)[C@H](O)[C@H](C)O1
IC50 (LLC-PK11; 48 h): 0.9 µg/mL

C1COCCN1.COc1ccc(/C=C\c2cc(I)c(OC)c(I)c2)cc1OP(=O)(O)O
GI50 (KM-20L2; SRB; 48 h): > 1 µg/mL

COc1c2c(cc3c1OCO3)[C@]13C=C[C@H](OC)C[C@@H]1[N@](C2)C[C@H]3OC(=O)c1ccco1
pIC50 (MRC5; WST-1): < 5.00

O=C(c1ccc(F)cc1)c1c[nH]c2ncc(-c3ccc(N4CCNCC4)nc3)cc12
viability (MRC5; MTT; 10 µM; 48 h): 89.4%

N.N.[Cl][Pt][Cl]
pIC50 (BEL-7404; MTT; 48 h): 4.88

C/C1=C/C(=O)O[C@@H]2C[C@@H](CC[C@H](C)/C=C\C=C\CC1)O[C@@](OCCc1ccccc1)([C@@H]1CSC(=O)N1)C2
pIC50 (MDA-MB-231; MTT; 72 h): 5.57

O=C(O)CCn1cc(C(=O)c2ccc(F)cc2)c2cc(-c3ccc(N4CCNCC4)nc3)cnc21
viability (MRC5; MTT; 10 µM; 48 h): 77.7%

CCN1C(=O)SCC1C1(OC)CC2CC(CCC(C)C=CC=CCCC(C)=CC(=O)O2)O1 (stereo not drawn)
pIC50 (MDA-MB-231; MTT; 72 h): < 4.30

COc1cc2c(cc1OS(N)(=O)=O)CCN(Cc1cc(Br)c(OC)c(OC)c1)C2
GI50 (MDA-MB-231; WST-1; 96 h): 30 nM

COc1ccc(C(=O)c2c[nH]c3ncc(-c4ccc(N5CCNCC5)nc4)cc23)cc1
viability (MRC5; MTT; 10 µM; 48 h): 99.2%

Cl.O[C@]12C=C(c3nccc4c3[nH]c3ccccc34)[C@@H]3CCN(CCCC/C=C\CC1)C[C@@]31C[C@@H]3/C=C\CCCCN3[C@H]12
IC50 (LLC-PK11; neutral red; 48 h): 0.69 µg/mL
